The values that follow come from ChEMBL document CHEMBL1142459, “Design and synthesis of a novel series of pyranonaphthoquinones as topoisomerase II catalytic inhibitors” (J Med Chem, 2008).

In assay [1] the target is DNA topoisomerase 2-alpha (Homo sapiens) (UniProt P11388). The assay can be described thus: Inhibition of human topoisomerase 2 alpha-mediated Crithidia fasciculate kDNA decatenation at 100 uM.
The target is the same in assay [2]. Nature of the assay: Inhibition of human topoisomerase 2 alpha-mediated bacterial plasmid DNA relaxation assessed as pRYG negative supercoiled form at 100 uM.
Assay [3] shares this target. The assay can be described thus: Inhibition of human topoisomerase 2 alpha-mediated bacterial plasmid DNA relaxation assessed as pRYG negative supercoiled form added 100 uM after relaxation.
The test system of assay [4] is Nucleic Acid. Nature of the assay: DNA intercalative activity assessed retardation in migration of negatively supercoiled small circular Escherichia coli pBSKS in agarose gel electrophoresis at 100 uM. In kind it is nucleic-acid assay. Summed up: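 250 ng negatively supercoiled pBSKS incubated 10 min at 37 °C with compound at 100 µM in 1% (v/v) DMSO; ethidium bromide 1 µg/mL as intercalator control. Run on 1% agarose in 1× TBE without ethidium bromide at 0.5 V/cm (low field); retardation of migration scored.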

Active and inactive are the calls of the source. The calls are words filed in the database; no cut-off is given here.

Chain of DNA topoisomerase 2-alpha (Homo sapiens) (P11388 whole entry): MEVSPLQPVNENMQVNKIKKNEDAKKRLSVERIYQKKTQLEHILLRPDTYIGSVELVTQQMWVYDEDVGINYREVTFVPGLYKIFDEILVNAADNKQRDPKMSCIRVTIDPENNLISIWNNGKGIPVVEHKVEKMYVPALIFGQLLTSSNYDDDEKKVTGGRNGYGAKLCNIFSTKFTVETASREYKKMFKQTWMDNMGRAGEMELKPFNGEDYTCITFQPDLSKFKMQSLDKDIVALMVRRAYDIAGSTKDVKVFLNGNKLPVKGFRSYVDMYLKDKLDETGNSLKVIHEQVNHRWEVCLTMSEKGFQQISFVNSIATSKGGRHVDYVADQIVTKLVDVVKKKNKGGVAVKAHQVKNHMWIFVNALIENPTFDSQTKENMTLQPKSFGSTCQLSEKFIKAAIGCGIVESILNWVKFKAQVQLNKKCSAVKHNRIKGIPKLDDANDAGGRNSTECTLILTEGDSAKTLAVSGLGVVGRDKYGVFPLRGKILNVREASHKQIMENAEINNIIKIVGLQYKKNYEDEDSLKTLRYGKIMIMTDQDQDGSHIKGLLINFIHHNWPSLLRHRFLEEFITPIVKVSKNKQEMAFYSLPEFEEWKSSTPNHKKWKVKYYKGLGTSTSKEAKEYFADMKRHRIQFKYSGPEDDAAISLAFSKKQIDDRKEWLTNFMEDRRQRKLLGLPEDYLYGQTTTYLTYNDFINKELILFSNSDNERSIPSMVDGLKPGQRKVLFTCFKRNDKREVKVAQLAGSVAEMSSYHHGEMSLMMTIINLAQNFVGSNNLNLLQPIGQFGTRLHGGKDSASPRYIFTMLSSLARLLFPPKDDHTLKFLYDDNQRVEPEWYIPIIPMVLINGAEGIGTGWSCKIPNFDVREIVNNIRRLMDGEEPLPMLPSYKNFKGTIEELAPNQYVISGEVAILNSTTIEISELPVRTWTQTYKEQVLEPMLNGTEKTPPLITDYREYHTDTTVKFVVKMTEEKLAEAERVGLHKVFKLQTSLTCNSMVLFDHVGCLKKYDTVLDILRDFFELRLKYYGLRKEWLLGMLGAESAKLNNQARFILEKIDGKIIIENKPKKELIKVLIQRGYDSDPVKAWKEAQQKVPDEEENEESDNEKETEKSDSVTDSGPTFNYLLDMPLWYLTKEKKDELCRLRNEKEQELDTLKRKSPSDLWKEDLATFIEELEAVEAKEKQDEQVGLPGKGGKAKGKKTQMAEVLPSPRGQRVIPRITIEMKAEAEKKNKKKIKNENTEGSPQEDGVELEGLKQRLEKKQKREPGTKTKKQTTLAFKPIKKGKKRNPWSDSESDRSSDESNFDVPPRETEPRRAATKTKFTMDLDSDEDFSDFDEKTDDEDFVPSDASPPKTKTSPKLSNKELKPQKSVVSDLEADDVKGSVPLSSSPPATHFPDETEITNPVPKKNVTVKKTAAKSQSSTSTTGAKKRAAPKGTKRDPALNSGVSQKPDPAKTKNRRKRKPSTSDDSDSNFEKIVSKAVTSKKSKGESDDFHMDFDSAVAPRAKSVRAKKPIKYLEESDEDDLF

Regarding `CC1(C)OC2=C(C(=O)c3ccccc3C2=O)[C@H]2c3cc(Br)cc(Br)c3OC[C@H]21`, the outcome in assay [1] and in assay [2] was Active. Besides, the result in assay [3] and in assay [4] was inactive.
With `CC1(C)OC2=C(C(=O)C(=O)c3ccccc32)[C@@H]2c3cc(Br)ccc3OC[C@@H]21`, the result in assay [1] and in assay [2] was Active. The result in assay [3] and in assay [4] was inactive.
In the case of `C[C@@H]1CC[C@H]2[C@H]1C1=C(OC2(C)C)C(=O)c2ccccc2C1=O`, the outcome in assay [1], in assay [2], in assay [3] and in assay [4] was inactive.
In the case of `C[C@@H]1CC[C@@H]2[C@@H](C1)C1=C(OC2(C)C)C(=O)c2ccccc2C1=O`, the outcome in assay [1], in assay [2], in assay [3] and in assay [4] was inactive.
For `C[C@H]1CC[C@@H]2[C@@H]1C1=C(OC2(C)C)c2ccccc2C(=O)C1=O`, the result in assay [1], in assay [2], in assay [3] and in assay [4] was inactive.
With `COc1ccc2c(c1)OC[C@H]1[C@@H]2C2=C(OC1(C)C)c1ccccc1C(=O)C2=O`, the outcome in assay [1] and in assay [2] was Active. In addition, the result in assay [3] and in assay [4] was inactive.
Take `COc1cc([C@@H]2c3cc4c(cc3[C@@H](O[C@@H]3O[C@@H]5CO[C@@H](C)O[C@H]5[C@H](O)[C@H]3O)[C@H]3COC(=O)[C@H]23)OCO4)cc(OC)c1O`: the outcome in assay [2] and in assay [4] was inactive. In assay [3], the outcome was Active.
For the molecule `COc1ccc2c(c1)OC[C@@H]1[C@H]2C2=C(OC1(C)C)C(=O)c1ccccc1C2=O`, the result in assay [1] and in assay [2] was Active. For the same molecule, the outcome in assay [3] and in assay [4] was inactive.
Consider `CC1(C)OC2=C(C(=O)C(=O)c3ccccc32)[C@@H]2c3c(ccc4ccccc34)OC[C@@H]21`, for which the result in assay [1] and in assay [2] was Active. Besides, the result in assay [3] and in assay [4] was inactive.
For the molecule `CC[n+]1c(-c2ccccc2)c2cc(N)ccc2c2ccc(N)cc21`, in assay [4], the outcome was Active.
Consider `CC1(C)OC2=C(C(=O)c3ccccc3C2=O)[C@H]2c3c(ccc4ccccc34)OC[C@H]21`, for which the result in assay [1], in assay [2], in assay [3] and in assay [4] was inactive.
In the case of `C[C@H]1CC[C@H]2[C@H](C1)C1=C(OC2(C)C)c2ccccc2C(=O)C1=O`, the outcome in assay [1], in assay [2], in assay [3] and in assay [4] was inactive.
As to `CC1(C)OC2=C(C(=O)c3ccccc3C2=O)[C@H]2c3cc(Br)ccc3OC[C@H]21`, the result in assay [1] and in assay [2] was Active. Besides, the result in assay [3] and in assay [4] was inactive.
For the molecule `Cc1c2ccncc2c(C)c2c1[nH]c1ccccc12`, the result in assay [2] and in assay [4] was Active. For the same molecule, the result in assay [3] was inactive.
